From ChEMBL document CHEMBL1135686, “Binding model for nonpeptide antagonists of alpha(v)beta(3) integrin” (J Med Chem, 2002)

The compounds below were run against Integrin alpha-V/beta-3 (Homo sapiens, UniProt P05106+P06756) (assay: Inhibition of Vitronectin receptor, integrin alphaV-beta3 expressed in HEK 293 cells).
Assay type: cell-based, HEK293
Outline: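 Human recombinant αvβ3 was purified from HEK 293 cells overexpressing it, following a placental αvβ3 purification method, and captured on lyophilized wheat germ agglutinin SPA beads. Values are reported as IC50.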

Integrin alpha-V/beta-3, sequence (P05106 27-788 limits assumed): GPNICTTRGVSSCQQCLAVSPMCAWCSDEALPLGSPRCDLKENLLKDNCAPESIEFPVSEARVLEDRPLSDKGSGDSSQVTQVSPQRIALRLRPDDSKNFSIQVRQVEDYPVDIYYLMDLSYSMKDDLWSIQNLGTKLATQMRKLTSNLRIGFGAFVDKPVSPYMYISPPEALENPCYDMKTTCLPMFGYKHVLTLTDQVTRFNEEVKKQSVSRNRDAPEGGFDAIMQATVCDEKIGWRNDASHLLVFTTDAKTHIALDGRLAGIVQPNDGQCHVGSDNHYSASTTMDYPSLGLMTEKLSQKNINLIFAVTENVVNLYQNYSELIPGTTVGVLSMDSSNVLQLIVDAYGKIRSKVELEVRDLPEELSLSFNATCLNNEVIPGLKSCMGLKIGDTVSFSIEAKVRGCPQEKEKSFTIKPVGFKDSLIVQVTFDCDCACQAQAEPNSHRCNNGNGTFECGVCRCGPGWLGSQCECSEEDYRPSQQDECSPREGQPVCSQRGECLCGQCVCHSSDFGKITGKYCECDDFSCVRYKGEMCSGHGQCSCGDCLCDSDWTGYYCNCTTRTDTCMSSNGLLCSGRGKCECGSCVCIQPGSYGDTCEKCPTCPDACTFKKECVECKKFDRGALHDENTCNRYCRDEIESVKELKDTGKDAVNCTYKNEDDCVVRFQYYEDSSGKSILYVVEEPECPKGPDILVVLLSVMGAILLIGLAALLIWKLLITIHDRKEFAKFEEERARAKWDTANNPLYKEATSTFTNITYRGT
Integrin alpha-V/beta-3, sequence (P06756 31-889 limits assumed): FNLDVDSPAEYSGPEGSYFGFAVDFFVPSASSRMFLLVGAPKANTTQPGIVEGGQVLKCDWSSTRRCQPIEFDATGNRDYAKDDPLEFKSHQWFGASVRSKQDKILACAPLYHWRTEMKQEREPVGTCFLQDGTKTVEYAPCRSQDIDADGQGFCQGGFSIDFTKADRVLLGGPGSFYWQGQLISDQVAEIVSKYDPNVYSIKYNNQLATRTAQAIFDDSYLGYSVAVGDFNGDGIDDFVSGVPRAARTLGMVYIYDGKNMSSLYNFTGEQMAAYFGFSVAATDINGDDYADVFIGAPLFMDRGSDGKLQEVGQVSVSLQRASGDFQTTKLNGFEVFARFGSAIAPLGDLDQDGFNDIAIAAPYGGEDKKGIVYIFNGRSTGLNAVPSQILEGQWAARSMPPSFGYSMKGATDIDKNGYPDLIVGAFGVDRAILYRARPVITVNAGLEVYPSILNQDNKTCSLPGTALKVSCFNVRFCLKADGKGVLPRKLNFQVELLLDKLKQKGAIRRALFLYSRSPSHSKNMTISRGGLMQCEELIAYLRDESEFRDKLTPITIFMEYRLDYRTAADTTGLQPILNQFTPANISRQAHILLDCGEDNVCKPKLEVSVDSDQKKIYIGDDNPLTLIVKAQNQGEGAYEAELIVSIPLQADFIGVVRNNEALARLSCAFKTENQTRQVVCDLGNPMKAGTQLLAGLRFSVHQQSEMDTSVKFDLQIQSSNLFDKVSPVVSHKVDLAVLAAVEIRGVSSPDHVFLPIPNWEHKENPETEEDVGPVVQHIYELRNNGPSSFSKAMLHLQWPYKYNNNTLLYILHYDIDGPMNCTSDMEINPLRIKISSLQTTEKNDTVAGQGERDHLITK
Integrin alpha-V/beta-3, sequence (P06756 891-1048 limits assumed): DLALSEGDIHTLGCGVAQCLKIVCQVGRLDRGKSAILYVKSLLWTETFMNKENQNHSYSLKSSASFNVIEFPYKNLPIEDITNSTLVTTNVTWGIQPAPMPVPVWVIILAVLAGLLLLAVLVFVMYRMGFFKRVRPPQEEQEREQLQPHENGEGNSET

| Structure (SMILES) | IC50 [nM] |
| --- | --- |
| O=C(O)C[C@H](NC(=O)CNC(=O)CCCc1ccc2c(n1)NCCC2)c1cccnc1 | 8.8 |
| O=C(NC[C@H](NS(=O)(=O)c1ccccc1)C(=O)O)c1ccc(OCCC2CCNCC2)cc1 | > 1000 |

The next compounds have a lower IC50 than those just listed; values first:

| IC50 [nM] | Structure (SMILES) |
| --- | --- |
| 0.35 | O=C(O)C[C@H](NC(=O)CN1CCC(CCc2ccc3c(n2)NCCC3)C1=O)c1cccnc1 (stereo not given in full) |
| 0.15 | CNc1cccc(CCOc2ccc3c(c2)CN(CC(F)(F)F)C(=O)[C@H](CC(=O)O)C3)n1 |
| 0.04 | O=C(O)C[C@H](NC(=O)CN1CCC(CCc2ccc3c(n2)NCCC3)C1=O)c1cnc2ccccc2c1 (stereo not given in full) |
